Rows were chosen to be rich in hits. Some 2.3% of all compounds tested hit in one or more screens of this group.
TRPC4 agonist – activators of mouse TRPC4 channel, primary screen, Fluo4 calcium, HEK293 TRPC4beta/mu-opioid cells | 310,000 compounds, 0.49% hits | Fluo4 calcium fluorescence; active compounds read high | B-score at 10 µM | Short transient receptor potential channel 4 (Mus musculus), Q9QUQ5;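 active = B-score above 5 SD of library B-scores, and initial fluorescence ratio not above library mean plus 5 SD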;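 note: positive B-score marks a calcium rise read as TRPC4 activation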
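Technique: kinetic Fluo4 calcium fluorescence; Test system: TRPC4beta and mu-opioid receptor HEK293 stable cells; Measure: B-scored integrated calcium fluorescence ratio; Benchmarks: low control buffer alone, high control maximal DAMGO; Schedule: 45 min room-temperature Fluo4 loading, 110 s read.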
TRPC4 inh – inhibitors of mouse TRPC4 channel, primary screen, Fluo4 calcium, HEK293 TRPC4beta/mu-opioid cells. Short transient receptor potential channel 4 (Mus musculus), Q9QUQ5. DAMGO-evoked Fluo4 calcium flux; active compounds read low. B-score at 10 µM. 300,000 compounds, 0.39% hits. AID 2247, 2010;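 active = B-score over 3 SD under the library average, no early fluorescence shift, positive overall ratio signal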
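test system = HEK293 cells with stable TRPC4beta plus mu-opioid receptor expression | detection = Fluo4 Ca2+ flux fluorescence | read-out = integrated fluorescence ratio relative to baseline, converted to per-well B score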
TRPC6 activator – mouse TRPC6 channel activators, primary screen, cell-based, HEK293, membrane potential dye; Short transient receptor potential channel 6 (Mus musculus), Q61143; HEK293-TRPC6 membrane potential dye fluorescence; active compounds read high; B-score at 10 µM; 310,000 compounds, 0.13% hits;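 active = B-score of the integrated fluorescence ratio above library mean plus 3 SD, and starting fluorescence ratio within library mean plus 5 SD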;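 note: higher score means more depolarization so channel activation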
Target sequence (Q61143 whole entry, looked up): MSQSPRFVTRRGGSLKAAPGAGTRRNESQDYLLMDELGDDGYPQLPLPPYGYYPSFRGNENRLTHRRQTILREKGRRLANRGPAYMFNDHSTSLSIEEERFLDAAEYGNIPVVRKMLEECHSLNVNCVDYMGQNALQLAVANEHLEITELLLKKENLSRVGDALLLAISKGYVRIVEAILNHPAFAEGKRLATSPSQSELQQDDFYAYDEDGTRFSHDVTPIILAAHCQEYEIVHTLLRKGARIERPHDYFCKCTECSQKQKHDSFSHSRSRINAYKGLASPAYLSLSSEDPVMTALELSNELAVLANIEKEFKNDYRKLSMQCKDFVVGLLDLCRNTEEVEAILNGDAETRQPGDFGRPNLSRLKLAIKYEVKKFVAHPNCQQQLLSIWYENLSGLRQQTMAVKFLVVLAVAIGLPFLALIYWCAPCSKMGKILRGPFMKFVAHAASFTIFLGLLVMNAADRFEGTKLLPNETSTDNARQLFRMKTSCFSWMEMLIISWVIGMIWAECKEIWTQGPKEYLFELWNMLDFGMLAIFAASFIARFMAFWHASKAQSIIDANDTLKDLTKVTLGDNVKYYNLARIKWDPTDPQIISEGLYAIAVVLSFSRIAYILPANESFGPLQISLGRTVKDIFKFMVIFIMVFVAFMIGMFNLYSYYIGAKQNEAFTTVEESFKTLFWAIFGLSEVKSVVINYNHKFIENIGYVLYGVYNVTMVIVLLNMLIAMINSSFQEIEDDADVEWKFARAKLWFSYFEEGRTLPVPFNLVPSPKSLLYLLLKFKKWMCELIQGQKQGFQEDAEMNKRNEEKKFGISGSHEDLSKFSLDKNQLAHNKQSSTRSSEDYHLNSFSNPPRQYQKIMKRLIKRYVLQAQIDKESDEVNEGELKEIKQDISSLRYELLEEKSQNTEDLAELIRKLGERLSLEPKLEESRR
TRPC4 PAM – positive allosteric modulators of TRPC4, primary screen, cell-based, mouse TRPC4beta, HEK293 mu-opioid, Fluo-4 calcium; AID 2227, 2009; B-score at 10 µM; DAMGO EC20, Fluo-4 Ca2+ flux; active compounds read high; Short transient receptor potential channel 4 (Mus musculus), Q9QUQ5; 310,000 compounds, 0.42% hits;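 active = B-score of calcium response area above 5 SD of library B-scores, with initial fluorescence ratio within 5 SD of library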;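 note: B-score of integrated fluorescence ratio over time as area under calcium response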
TRPC6 inh – mouse TRPC6 channel inhibitors, primary screen, cell-based, HEK293, membrane potential dye | 310,000 compounds, 1.1% hits | B-score at 10 µM | Short transient receptor potential channel 6 (Mus musculus), Q61143 | ACh-evoked depolarization; active compounds read low;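 active = B-score under library mean minus 3 SD, initial fluorescence not abnormally high, positive integrated signal ratio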;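 note: B-score derived from integrated fluorescence ratio over the kinetic read; more negative B-score means stronger inhibition of depolarization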
TRPC4 spec 2 – second check of whether TRPC6 inhibitors also affect mouse TRPC4; 920 compounds, 42% hits; inhibition, % at 10 µM; HEK293 TRPC4/MOR, membrane potential dye fluorescence; channel activated by saturating DAMGO dose; shares compounds with TRPC6 inh;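 active = compounds whose fluorescence signal differed from control wells by over 3 SD, either direction, in both duplicate plates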
TRPC4 spec – mouse TRPC4 modulation by TRPC6 hits, confirmation, selectivity assay for TRPC6 inhibitor project, cell-based, HEK293 TRPC4/mu-opioid, membrane potential dye; shares compounds with TRPC6 inh; activity change, negative = inhibition, % at 10 µM; 920 compounds, 61% hits; membrane potential fluorescence;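 active = rise or fall in signal beyond 3 SD of buffer-only wells in both replicate plates, either sign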;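 note: integrated kinetic ratio of fluorescence range over baseline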
HEK293 MPD ctr 2-1 – nonspecific membrane potential effects, parental HEK293, confirmation, counter-screen for TRPC6 inhibitor project, cell-based, second counter screen; AID 2779, 2010; signal change vs control, % at 10 µM; parental HEK293 membrane potential dye fluorescence; maximal acetylcholine challenge after compound addition; shares compounds with TRPC6 inh; 920 compounds, 31% hits;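 active = membrane potential signal moving either way by over 3 SD of the maximum-effect control, in both duplicate plates, meaning non-specific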
HEK293 MPD ctr-1 – membrane potential modulation in parental HEK293, confirmation, counter-screen for TRPC6 inhibitor project, cell-based | 920 compounds, 60% hits | membrane potential signal change, % at 10 µM | parental HEK293 membrane potential dye fluorescence | shares compounds with TRPC6 inh;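 active = membrane potential signal shifting up or down by more than 3 SD of buffer-only wells, on both duplicate plates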
HEK293 MPD ctr-2 – parental HEK293 membrane potential modulation, confirmation, counter-screen for TRPC6 modulator project, cell-based | membrane potential signal change, % at 10 µM | 2,400 compounds, 51% hits | shares compounds with TRPC6 inh | membrane potential dye fluorescence;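 active = membrane potential signal moves up or down beyond 5 SD from buffer-only wells, on both duplicate plates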
HEK293 MPD ctr 2-2 – parental HEK293 nonspecific activity of TRPC6 modulators, second screen; AID 488926; inhibition, % at 10 µM; 2,400 compounds, 14% hits; shares compounds with TRPC6 inh; membrane potential dye fluorescence; after compound, maximal acetylcholine stimulation;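 active = membrane potential signal drops by more than 5 SD from the mean control signal, in both duplicate plates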;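 note: plate controls were acetylcholine ECmax control wells for no effect and buffer only wells for full effect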
TRPC4/MOR mod – TRPC4 modulation by TRPC6 hit compounds, confirmation, selectivity assay for TRPC6 modulator project, cell-based, HEK293 TRPC4/mu-opioid, membrane potential dye, mouse. shares compounds with TRPC6 inh. membrane potential fluorescence. percent change from control (negative = decrease, positive = increase), % at 10 µM. 2,400 compounds, 69% hits;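 active = membrane potential signal moved up or down beyond 5 SD of buffer control wells, in both duplicate plates, actives on both sides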;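 note: plate controls were assay buffer wells for no effect and DAMGO maximal-effect wells for full effect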
TRPC4/MOR inh 2 – second check of whether TRPC6 modulators also affect mouse TRPC4. inhibition, % at 10 µM. shares compounds with TRPC6 inh. AID 488928. HEK293 TRPC4/mu-opioid, membrane potential dye fluorescence; stimulated with maximal-effect DAMGO. 2,400 compounds, 55% hits;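 active = drop in membrane potential signal beyond 5 SD of the control wells in both duplicate plates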;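 note: TRPC4 counter screen for TRPC6 hits run under conditions tuned for TRPC6 not TRPC4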
TRPC6 block conf – mouse TRPC6 channel inhibitors, confirmation, HEK293 cells, membrane potential dye, duplicate | shares compounds with TRPC6 inh | ACh-evoked depolarization | inhibition, % at 10 µM | 3,300 compounds, 43% hits | AID 488960, 2010;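 active = fluorescence ratio falls more than 5 SD below the full-stimulation control mean, in both duplicate runs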;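 note: integrated fluorescence ratio of peak minus minimum over baseline after agonist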
TRPC6 act conf – mouse TRPC6 channel activators, confirmation, HEK293 cells, membrane potential dye, duplicate; shares compounds with TRPC6 inh; HEK293-TRPC6 membrane potential dye fluorescence, FDSS; activation, % at 10 µM; 2,800 compounds, 11% hits; AID 488961, 2010;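 active = ratio signal rise beyond 5 SD above unstimulated control wells' mean, seen in both duplicate runs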;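 note: plate controls were buffer EC0 wells for no effect and acetylcholine ECmax response for full effect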
* = called active by the depositor; i = inactive; . = no result shown.

SMILES	TRPC4 agonist	TRPC4 inh	TRPC6 activator	TRPC4 PAM	TRPC6 inh	HEK293 MPD ctr-2	HEK293 MPD ctr 2-2	TRPC4/MOR mod	TRPC4/MOR inh 2	TRPC6 block conf	TRPC6 act conf	others
CCOC(=O)C1CCN(C(=O)CCNS(=O)(=O)c2ccc3c(c2)CCN3C(=O)CC)CC1	i	i	i	i	i	.	.	.	.	.	.
Cc1ccc2nc(C)cc(N3CCOCC3)c2c1	i	i	i	i	-11*	-300%*	96%*	-45%*	69%*	75%*	i
N#CCOC(=O)[C@H](Cc1ccccc1)N1C(=O)c2ccccc2C1=O	i	i	i	i	-7.1*	.	.	.	.	i	i	TRPC4 spec 2=i;TRPC4 spec=-0.7%*;HEK293 MPD ctr 2-1=i;HEK293 MPD ctr-1=i
O=C(c1ccc2c(=O)n3c(nc2c1)CCCCC3)N1CCN(C(c2ccccc2)c2ccccc2)CC1	i	i	i	i	-11*	.	.	.	.	i	i	TRPC4 spec 2=i;TRPC4 spec=-9.3%*;HEK293 MPD ctr 2-1=i;HEK293 MPD ctr-1=i
N#C/C(=C/c1ccc(N2CCCCC2)o1)C(=O)Nc1ccc2ccccc2c1	i	i	80*	i	i	844%*	i	233%*	i	i	274%*
Cc1cc(C)n2[nH]c(=O)c(N=Nc3ccc(S(N)(=O)=O)cc3)c2n1	i	i	i	i	-15*	-397%*	102%*	-60%*	68%*	79%*	i
OC(CN1CCN(Cc2ccc3c(c2)OCO3)CC1)c1c[nH]c2ccccc12 (stereo not given)	i	i	i	i	i	.	.	.	.	.	.
c1ccc(-c2ccccc2OCCOCCN2CCCCC2)cc1	i	-5*	i	i	i	.	.	.	.	.	.
CCc1ccc(N(C(=O)c2snc(C(N)=O)c2N)C(C(=O)NC2CCCC2)c2ccco2)cc1 (stereo not given)	i	i	i	i	i	.	.	.	.	.	.
CC1(C(O)(C#CC[N+]2(C)CCCCC2)c2ccccc2)CCCC1 (stereo not given)	i	i	i	i	-11*	.	.	.	.	107%*	i	TRPC4 spec 2=i;TRPC4 spec=i;HEK293 MPD ctr 2-1=-26%*;HEK293 MPD ctr-1=i
CCOc1ccc2[nH]c(C)c(CN3CCN(CC)CC3)c(=O)c2c1	i	i	i	i	i	.	.	.	.	.	.
COc1ccc(N(CC(=O)N2CCOCC2)S(C)(=O)=O)cc1	i	i	i	i	i	.	.	.	.	.	.
CC(OC(=O)CC1CCCC1)C(=O)Nc1ccc(Cl)cn1 (stereo not given)	i	i	i	i	i	.	.	.	.	.	.
Cc1nc(-c2ccccn2)nc(N(C)c2ccccc2)c1Cl	i	i	i	i	i	.	.	.	.	.	.
CCCCOc1ccc(C(=O)OC2CC(C)N(C)CC2C)cc1 (stereo not given)	i	i	15*	i	i	253%*	i	50%*	48%*	i	120%*
C=CCN(C(=O)Cn1nnc2ccccc21)C(C(=O)NCCOC)c1ccc(OC)cc1OC (stereo not given)	i	i	i	i	i	.	.	.	.	.	.
COc1ccccc1/C=C/C=C1N=C(/C=C/c2ccc(Cl)cc2)OC/1=O	i	i	i	i	-5.9*	554%*	i	32%*	i	i	.
CCOC(=O)N1CCc2c(sc(NC(=O)CN3CCN(C)CC3)c2C(=O)Nc2ccccc2)C1	i	i	i	i	-5.3*	-83%*	i	-24%*	46%*	i	i
CCc1ccc(S(=O)(=O)/N=C2\C=C(Nc3ccc(C(=O)O)cc3)C(=O)c3ccccc32)cc1	i	i	i	i	-6.9*	-120%*	i	-26%*	68%*	36%*	i
NCc1cc2c3c(c1)CCCN3CCC2	i	i	i	i	-5.7*	i	i	i	i	i	i
CC1CC(C)CN(C(=O)c2ccc3c(c2NCCO)C(=O)c2ccccc2C3=O)C1 (stereo not given)	i	i	i	i	-7*	-246%*	i	-45%*	80%*	68%*	i
Cc1cc(OCC(=O)N2CCCC2)ccc1Cl	i	i	i	i	i	.	.	.	.	.	.
CN1CCN(CCCNC(=O)c2ccc3c(c2)N(Cc2ccccc2)CCS3)CC1	i	i	i	i	-7.9*	.	.	.	.	i	i	TRPC4 spec 2=62%*;TRPC4 spec=i;HEK293 MPD ctr 2-1=i;HEK293 MPD ctr-1=i
O=C(CNC(=O)c1ccc(Cl)cc1Cl)OCCCn1c(=O)[nH]c2ccccc21	i	i	i	i	i	.	.	.	.	.	.
CCCN1CCc2c(sc(NC(=O)CCS(=O)(=O)c3ccccc3)c2C(=O)OC)C1	i	i	i	i	i	.	.	.	.	.	.
